Data taken from publication PMC11522000 (Nature Microbiology, 2024).
≈ marks a conversion by molar mass, not a printed value.

Assays:
CpPI(4)K = target: T1, CpPI(4)K (Cryptosporidium parvum, UniProt Q5CVD3); assay: PI; format: biochemical, C. parvum; details: CpPI(4)K IC50, 3 μM ATP
T1 sequence (Q5CVD3 1-1114): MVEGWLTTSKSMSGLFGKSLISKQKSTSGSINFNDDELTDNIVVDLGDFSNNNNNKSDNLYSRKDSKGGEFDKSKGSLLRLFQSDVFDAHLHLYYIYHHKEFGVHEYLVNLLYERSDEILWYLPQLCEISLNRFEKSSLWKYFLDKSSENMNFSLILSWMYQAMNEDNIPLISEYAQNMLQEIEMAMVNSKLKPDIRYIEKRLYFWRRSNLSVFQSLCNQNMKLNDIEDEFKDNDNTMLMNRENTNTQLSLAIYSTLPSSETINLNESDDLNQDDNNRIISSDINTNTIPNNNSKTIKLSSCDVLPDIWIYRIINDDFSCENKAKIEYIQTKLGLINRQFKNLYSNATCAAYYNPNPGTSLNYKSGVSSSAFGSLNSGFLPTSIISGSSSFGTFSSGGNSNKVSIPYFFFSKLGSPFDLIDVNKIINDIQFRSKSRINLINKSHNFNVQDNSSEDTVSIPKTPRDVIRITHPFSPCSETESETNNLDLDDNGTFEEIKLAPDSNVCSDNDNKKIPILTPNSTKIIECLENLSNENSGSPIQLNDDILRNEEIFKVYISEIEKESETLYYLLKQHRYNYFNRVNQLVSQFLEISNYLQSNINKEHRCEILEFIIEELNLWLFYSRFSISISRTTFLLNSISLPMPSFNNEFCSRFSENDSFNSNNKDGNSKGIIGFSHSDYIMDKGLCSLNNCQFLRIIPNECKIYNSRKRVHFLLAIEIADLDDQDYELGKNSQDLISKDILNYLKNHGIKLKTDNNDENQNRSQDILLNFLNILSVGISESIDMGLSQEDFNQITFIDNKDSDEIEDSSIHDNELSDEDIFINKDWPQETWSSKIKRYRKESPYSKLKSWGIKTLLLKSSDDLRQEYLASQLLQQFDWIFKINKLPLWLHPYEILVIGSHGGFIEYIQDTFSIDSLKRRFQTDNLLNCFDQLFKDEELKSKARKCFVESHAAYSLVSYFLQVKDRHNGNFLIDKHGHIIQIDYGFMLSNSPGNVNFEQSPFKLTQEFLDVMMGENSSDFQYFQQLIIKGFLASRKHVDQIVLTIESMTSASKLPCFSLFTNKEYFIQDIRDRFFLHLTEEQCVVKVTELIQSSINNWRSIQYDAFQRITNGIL
How it was run: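 Enzyme was pre-incubated with compound for 5 min at room temperature. The reaction was started with substrate mix at twice final strength (PI, ATP, Tris-HCl pH 7.5, DTT, 0.05% Triton X-100, MnCl2) and run 50 min at room temperature. ADP was measured by ADP-Glo luminescence. IC50s came from in-plate duplicate 10-point 3-fold dilutions, with DMSO and reference-inhibitor controls. The C. parvum enzymes (wild type and mutants) were full-length proteins expressed from baculovirus in Sf21 cells.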

HsPI(4)K = HsPI(4)K (Homo sapiens, UniProt Q9UBF8); assay: PI; format: biochemical; details: HsPI(4)K IC50, 3 μM ATP
Cytotoxicity assay = format: cell-based, human; details: human, HepG2 cells (ATCC CRL-10741), HepG2 CC50, 96 h
C. parvum [1] = assay: Mouse efficacy study; format: in vivo, C57BL/6 IFN-γ-knockout mice; details: oral 10 mg kg^−1, 5 days; nitazoxanide 100 mg kg^−1
C. parvum [2] = assay: Washout assay, nanoluciferase-expressing C. parvum; format: cell-based, Cryptosporidium parvum; details: regardless of the stage of drug exposure
How it was run: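 HCT-8 cells were grown to ~90% confluence, then infected with 400 nanoluciferase-expressing oocysts per well. Before infection, oocysts were primed for excystation with 10 mM HCl in water (10 min, 37 °C), then 2 mM sodium taurocholate in DPBS with Ca/Mg (10 min, 16 °C). Luminescence was read over time. RLU taken soon after infection served as day 0 and was used to normalize each timepoint.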

C. parvum [3] = assay: Time-kill assay, nanoluciferase-expressing C. parvum; format: cell-based, Cryptosporidium parvum
C. parvum [4] = assay: Host cell invasion assay; format: cell-based, Cryptosporidium parvum; details: HCT-8, 3 h; EDI048 and KDU731 20 µM, wiskostatin 11.3 µM
How it was run: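 HCT-8 monolayers were 95–100% confluent. Compounds were added at twice the final concentration 1 h before infection with 50,000 primed oocysts per well. Plates were kept 3 h at 37 °C, 5% CO2, then washed with PBS-0.1% Tween 20, fixed in 4% PFA for 15 min at room temperature, permeabilized with 0.25% Triton X-100 and blocked in 4% BSA. Vacuoles were stained with fluorescein-VVL and nuclei with Hoechst, then imaged.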

C. parvum [5] = assay: Cytopathic effect; format: cell-based, Cryptosporidium parvum; details: read-out: Cp CPE EC50; C. parvum, HCT-8, 48 h
How it was run: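 HCT-8 cells were grown at 37 °C, 5% CO2 in RPMI-1640 with 10% heat-inactivated FBS. Oocysts were excysted in 10 mM HCl/HBSS for 10 min at 37 °C, then in 2 mM sodium taurocholate in L-15/UltraCULTURE medium for 5 min. Infected cells were seeded onto pre-spotted compound (10-point, 3-fold dilution; DMSO and reference-inhibitor controls) and incubated 48 h. Cells were then lysed for a viability read-out, and concentration-response curves were fitted.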

[6] = High-throughput equilibrium solubility; format: physicochemical; details: pH 6.8, aqueous buffer, thermodynamic from solid
How it was run: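 Equilibrium solubility was measured by a miniaturized shake-flask method with HPLC quantification.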

[7] = Hepatocytes metabolic stability; format: in vitro ADME; details: human
How it was run: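 Test compound was incubated with liver microsomes or hepatocytes of each species, and parent depletion was quantified by LC-MS/MS. From this, in vitro half-life and intrinsic clearance were derived, along with predicted metabolic clearance and hepatic extraction ratio.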

[8] = Stability in intestinal S9 fraction; format: in vitro ADME; details: mouse
How it was run: (§1)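 Test compound added to intestinal S9 fraction of each species to start the reaction. Incubated in a shaking water bath at 37 °C, with samples taken at sequential timepoints. Samples quenched with ice-cold acetonitrile and analysed by LC-MS/MS. Half-life calculated from the rate of parent compound depletion.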

[9] = Stability in intestinal S9 fraction; format: in vitro ADME; details: human
How it was run: as §1

Plasma stability [10] = format: in vitro ADME; details: mouse
How it was run: (§2)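 Test compound was added to plasma and incubated at 37 °C in a shaking water bath, with samples taken at sequential timepoints. Samples were quenched with ice-cold acetonitrile and analysed by LC-MS/MS, and half-life was calculated from the depletion rate.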

Plasma stability [11] = format: in vitro ADME; details: human
How it was run: as §2

HsPI(4)K, sequence (Q9UBF8 523-816 limits assumed): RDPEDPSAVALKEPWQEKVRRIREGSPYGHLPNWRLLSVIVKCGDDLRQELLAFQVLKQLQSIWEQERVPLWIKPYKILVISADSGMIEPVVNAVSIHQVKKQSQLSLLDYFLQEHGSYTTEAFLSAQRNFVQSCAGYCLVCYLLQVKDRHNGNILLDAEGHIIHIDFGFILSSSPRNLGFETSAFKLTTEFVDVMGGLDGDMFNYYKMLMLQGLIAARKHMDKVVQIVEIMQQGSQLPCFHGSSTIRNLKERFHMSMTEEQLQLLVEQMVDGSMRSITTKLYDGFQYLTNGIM

SMILES	IC50 (CpPI(4)K) [nM]	IC50 (HsPI(4)K) [nM]	CC50 at 96 h (Cytotoxicity assay) [µM]	efficacy in the mouse model (C. parvum [1])	washout: cidal activity (C. parvum [2])	parasiticidal or parasitistatic (C. parvum [3])	sporozoite invasion (C. parvum [4])	EC50 (C. parvum [5]) [nM]	solubility [6] [µM]	Hepatocytes ER [7] [%]	half-life ([7]; hepatocytes) [min]	half-life [8] [min]	half-life [9] [min]	half-life (Plasma stability [10]) [min]	half-life (Plasma stability [11]) [min]
CC(=O)Oc1ccccc1C(=O)Nc1ncc([N+](=O)[O-])s1 [NTZ, Nitazoxanide, reference compound]	> 10000	> 30000	34.9	not efficacious	not cidal	static	–	–	–	–	–	–	–	–	–
CN(C)C[C@H](O)Cn1c2ccc(Br)cc2c2cc(Br)ccc21 (racemic) [wiskostatin, reference compound]	–	–	–	–	–	–	prevented sporozoite invasion and formation of trophozoites	–	–	–	–	–	–	–	–
CNC(=O)c1ccc(-c2cnn3ccc(C(=O)N(C[C@H]4CCC(=O)O4)c4ccc(OC(F)(F)F)cc4)cc23)cc1 [Compound 4, (R)-3-(4-(methylcarbamoyl)phenyl)-N-((5-oxotetrahydrofuran-2-yl)methyl)-N-(4-(trifluoromethoxy)phenyl)pyrazolo[1,5-a]pyridine-5-carboxamide]	18 ± 11	1380 ± 130	32.2	poor in vivo efficacy	–	–	–	349 ± 181	37 (≈ 20.4 µg/mL)	95	4.8	96	215	< 5	> 120
